# Bioassay records from PubChem.
# ABHD5 PLIN5 PPI = ABHD5-PLIN5 interaction inhibitors, primary screen, cell lysate, split luciferase complementation, luminescence; Perilipin-5 (Homo sapiens) + 1-acylglycerol-3-phosphate O-acyltransferase ABHD5 (Homo …; Split G. princeps luciferase complementation, 4 h; inhibition, % at 4 µM; 0.78% of 360,000 active; AID 602281, 2012;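 active means inhibition above the mean inhibition across every tested compound plus 3 SD, cut at about 22% in these data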;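 further: 0% = DMSO only wells and the 100% control is not disclosed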
# Target sequence (Q00G26 whole entry, looked up): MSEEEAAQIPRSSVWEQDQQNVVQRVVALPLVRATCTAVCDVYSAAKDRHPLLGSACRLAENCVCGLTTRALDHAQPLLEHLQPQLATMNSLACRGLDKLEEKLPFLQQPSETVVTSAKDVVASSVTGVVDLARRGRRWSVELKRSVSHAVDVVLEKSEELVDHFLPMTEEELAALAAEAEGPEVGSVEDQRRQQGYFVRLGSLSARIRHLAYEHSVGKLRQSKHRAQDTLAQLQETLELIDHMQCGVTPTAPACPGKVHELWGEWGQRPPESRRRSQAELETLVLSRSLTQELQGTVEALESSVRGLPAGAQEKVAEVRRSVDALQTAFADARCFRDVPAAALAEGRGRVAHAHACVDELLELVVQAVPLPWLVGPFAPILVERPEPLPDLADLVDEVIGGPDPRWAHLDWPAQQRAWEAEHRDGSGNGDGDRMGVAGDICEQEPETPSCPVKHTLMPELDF
# Target sequence (Q8WTS1 whole entry, looked up): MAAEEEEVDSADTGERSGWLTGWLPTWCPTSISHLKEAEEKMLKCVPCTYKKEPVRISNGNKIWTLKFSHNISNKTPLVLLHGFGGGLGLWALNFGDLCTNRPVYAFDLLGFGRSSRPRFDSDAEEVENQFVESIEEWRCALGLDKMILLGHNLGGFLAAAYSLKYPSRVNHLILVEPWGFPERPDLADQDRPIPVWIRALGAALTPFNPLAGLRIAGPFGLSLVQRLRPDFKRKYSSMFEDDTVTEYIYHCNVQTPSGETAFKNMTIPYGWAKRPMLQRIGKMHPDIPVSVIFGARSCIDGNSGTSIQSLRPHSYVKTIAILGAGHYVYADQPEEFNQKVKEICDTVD
# XBP1 UPR activ = activators of adaptive XBP1 UPR arm, primary screen, cell-based, CHO-XBP1 luciferase reporter, luminescence, uHTS; 0.33% of 330,000 active; activation, % at 20 µM; IRE1-XBP1 UPR activation; percent of tunicamycin response, DMSO as zero;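 active means versus positive control, 20 µM dose yields 30% or more activation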;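 further: 100% = tunicamycin at 10 µg/mL and 0% = DMSO only wells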
#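 incubation = overnight seeding at 37 °C, 6 h compound treatment at 37 °C | assay system = CHO-XBP1 cells stably carrying IRE1-XBP1-driven luciferase reporter | input = 1000 cells per well | detection = luciferase luminescence | dosing = single point, 20 µM final compound, 1% DMSO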
# UPR CHOP act = activators of apoptotic CHOP UPR arm, primary screen, cell-based, CHO-CHOP luciferase reporter, luminescence, uHTS. UPR activation; percent of tunicamycin response over DMSO baseline. activation, % at 10 µM. 0.34% of 330,000 active;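 active means at 10 µM dose, activation of 40% or more, normalized to positive control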;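 further: 100% = tunicamycin at 10 µg/mL and 0% = DMSO alone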
#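 System: CHO CHOP reporter cells. Amount: 500 cells per well. Buffer or medium: F12 medium, 10% FBS. Compound dosing: one dose, 10 µM in 0.5% DMSO. Incubation: 6 h compound exposure at 37 °C after overnight seeding. Technique: Steady-Glo luciferase luminescence. Benchmarks: tunicamycin and DMSO controls.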
# Mdm2-MdmX inh = inhibitors of human Mdm2-MdmX association, primary screen, cell-based, luminescence, split luciferase, SaOS-2, uHTS; SaOS-2 split-luciferase Mdm2/MdmX complementation; inhibition, % at 8 µM; AID 485346, 2010; 3% of 330,000 active;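 active means inhibition of at least 50% at 8 µM in the primary screen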
# Exocytosis inh = LAMP-1 surface exposure blockers, TALL-104 cells – cell-based, flow cytometry, MLPCN library, primary screen; TALL-104 LAMP-1 surface exposure; cells stimulated with thapsigargin and PMA; inhibition, % at 10 µM; 0.66% of 360,000 active; AID 651702, 2012;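 active means inhibition above about 55%, limit read from the data; inconclusive means no clear call, values can overlap the other calls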
# ABHD5-PLIN5 conf = ABHD5-PLIN5 interaction inhibitors, confirmation, biochemical, luminescence. 67% of 2,200 active. AID 651612, 2012. shares compounds with ABHD5 PLIN5 PPI. inhibition, % at 4 µM; in the data active means inhibition above about 23%;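 further: 0% = DMSO vehicle wells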
# HNF4 split-luc = HNF4 dimerization inhibitors, counter-screen for ABHD5-PLIN5 interaction inhibitor project, biochemical, split-luciferase complementation, luminescence | inhibition, % at 4 µM | shares compounds with ABHD5 PLIN5 PPI | 77% of 2,200 active | AID 651674, 2012;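 active means mean inhibition across replicate wells exceeding the computed hit threshold, cut at about 13% in these data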;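 further: light from luciferase halves that rejoin when HNF4 fusion proteins dimerize; 0% = DMSO only wells and the 100% control is not given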
# Exocytosis CP01 = inhibitors of lytic granule exocytosis, confirmation, TALL-104 cells, flow cytometry, Cherry Pick01 | inhibition, % at 10 µM | shares compounds with Exocytosis inh | 11% of 1,500 active | LAMP-1 externalization; stimulated with PMA plus thapsigargin; in the data active means inhibition above about 60%;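 further: 0% = stimulated vehicle wells and 100% = unstimulated wells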
# * hit, by the source's call; u = inconclusive; x = not tested or not shown. An excerpt weighted towards active compounds, which were near 4% of everything screened.
SMILES,ABHD5 PLIN5 PPI,XBP1 UPR activ,UPR CHOP act,Mdm2-MdmX inh,Exocytosis inh,ABHD5-PLIN5 conf,HNF4 split-luc,others
CN1C(=O)C(=Cc2ccccc2OS(=O)(=O)c2ccccc2)C(=O)N(C)C1=O,45*,-2,-1,2,7,76*,74*,
O=C1NC(=O)C(=Cc2ccc(Cl)cc2)C(=O)N1,27*,x,x,x,-5,76*,75*,
CN1C(=O)C(=Cc2ccc(OCC(=O)Nc3ccccc3)cc2)C(=O)N(C)C1=O,50*,-1,0,10,29,12,28*,
Cc1cccc(-n2c(O)c(C=Nc3ccc(Br)cn3)c(=O)[nH]c2=O)c1,24*,-2,1,-9,7,7,28*,
CN1C(=O)C(=Cc2cccnc2)C(=O)N(C)C1=O,27*,0,-2,1,7,37*,49*,
Cc1c(C=C2C(=O)N(C)C(=O)N(C)C2=O)c(=O)n(-c2ccccc2)n1C,36*,-1,3,19,2,12,51*,
Nc1ccc(CC2=NCCN2)cc1,1,x,x,x,0,x,x,
CCCCCN1C(=O)c2ccccc2[C@@]2(C(=O)OCC)Cc3cc(OC)ccc3[C@@H]12,25*,x,x,x,12,14,12,
COCCNC(=O)CN1C(=O)CN=C(c2ccccc2)c2ccccc21,-3,-1,0,0,-1,x,x,
O=C(O)c1ccc(-n2c(O)c(/C=C3\C=Nc4ccccc43)c(=O)[nH]c2=O)cc1,29*,0,-1,-2,u,32*,54*,
Cn1c(O)c(/C=C2\C=Nc3ccccc32)c(=O)n(C)c1=O,35*,-2,2,7,-4,7,17*,
O=C1NC(=O)N(c2ccc3c(c2)OCO3)C(=O)/C1=C\c1ccsc1,25*,-3,1,-8,13,66*,56*,
CCOC(=O)[C@]12Cc3cc(C)ccc3[C@H]1N(CCC(=O)OC)C(=O)c1cc(OC)ccc12,15,x,x,x,37,x,x,
CC(=O)c1c(C)n(Cc2ccccc2)c2ccc(O)cc12,-8,-3,-3,31,2,x,x,
CCOC(=O)[C@]12Cc3cc(C)ccc3[C@H]1N(C(C)C)C(=O)c1ccccc12,26*,x,x,x,16,25*,21*,
Cc1ccc2c(c1)C1CN(C)CCC1N2C(=O)Nc1cccc(Cl)c1 (stereo not given),-1,0,-2,23,2,x,x,
CCOC(=O)[C@]12Cc3cc(C)ccc3[C@H]1N(C1CCCCC1)C(=O)c1cc(OC)ccc12,61*,x,x,x,84*,43*,54*,Exocytosis CP01=4
CN1CC[C@]23c4c5ccc(O)c4OC2[C@H](O)C=CC3[C@H]1C5 (stereo not given in full),6,-1,1,7,12,x,x,
COc1ccc2c(c1)CC1(CN2C)C(=O)NC(=O)N(CCc2ccccc2)C1=O (stereo not given),-27,0,-1,-26,0,x,x,
CC1OC(OC2CC(O)C3(CO)C4C(O)CC5(C)C(C6=CC(=O)OC6)CCC5(O)C4CCC3(O)C2)C(O)C(O)C1O (stereo not given),4,x,x,x,0,x,x,
CCOc1ccc(-c2cc(C)[n+](CCO)c(-c3ccc(OCC)cc3)c2)cc1,6,-1,1,21,1,x,x,
Cc1noc(C)c1CSCC(=O)Nc1ccc(C#N)c(Cl)c1,3,-3,1,5,0,x,x,
Cc1ccc(/C=C2\C(=O)NC(=S)N(c3ccccc3F)C2=O)s1,-3,x,x,x,50,x,x,
O=C1CC(=O)N(c2ccccc2F)C(=O)N1,23*,-1,-2,-23,-15,12,70*,
CC12CCC(=O)C=C1C=CC1C2CCC2(C)C(O)CCC12 (stereo not given),9,x,x,x,-10,x,x,
SMILES,ABHD5 PLIN5 PPI,XBP1 UPR activ,UPR CHOP act,Mdm2-MdmX inh,Exocytosis inh,ABHD5-PLIN5 conf,HNF4 split-luc,others
Cc1cccc(N2C(=O)NC(=O)/C(=C\c3cnc(-c4ccccc4)nc3)C2=O)c1,14,0,1,13,1,x,x,
C=CCN1C(=O)NC(=O)/C(=C\c2ccc(-c3ccccc3[N+](=O)[O-])o2)C1=O,40*,0,0,-3,-2,84*,82*,
O=c1c2ccccc2nc(-c2cccs2)n1-c1ccccc1,6,-1,-3,6,-6,x,x,
CCN(CC)S(=O)(=O)c1ccc(NN=C(C#N)C#N)cc1,26*,0,6,-2,5,44*,35*,
CN1C2CCC1CC(OC(=O)c1ccc([N+](=O)[O-])cc1)C2 (stereo not given),2,0,1,9,-2,x,x,
OC12ONC(c3ccccn3)C1N1CCC2CC1 (stereo not given),52*,1,1,-11,20,2,25*,
Cn1c(O)c(/C=N/c2ncccn2)c(=O)n(C)c1=O,40*,-1,-1,-7,-5,8,23*,
COc1cc2c(cc1OC)-c1c(OC)c(OC)cc3c1C(C2)N(C)CC3 (stereo not given),-9,0,-3,44,7,x,x,
O=C1NC(=O)N(c2ccc3c(c2)OCO3)C(=O)/C1=C\c1ccc(-c2ccccc2C(=O)O)o1,30*,1,0,28,1,78*,89*,
Cc1ccccc1-n1c(O)c(C(c2ccncc2)c2c(O)n(-c3ccccc3C)c(=O)[nH]c2=O)c(=O)[nH]c1=O,26*,2,0,-2,0,55*,66*,
O=C1CC(c2cccnc2)=NN1c1ccc(Cl)cc1Cl,23*,2,0,0,4,0,0,
CC1OC(C[N+](C)(C)C)CC1O (stereo not given),-3,-4,-1,-49,1,x,x,
Cc1[nH]c2ccc(OC(F)(F)F)cc2c1CCNCc1cccc([N+](=O)[O-])c1,8,0,0,47,24,x,x,
COC(=O)C1=C(c2cccc(OCc3ccccc3)c2)C[C@@H]2CC[C@H]1N2C(=O)NCCOc1ccc(OC)cc1,4,-5,4,21,9,x,x,
